Molecular target: interphotoreceptor retinoid-binding protein (IRBP) (Bos taurus, UniProt P12661)
Test: Surface plasmon resonance
Set-up: species or system bovine
Conditions: for Stoichiometry (No. of sites): SPR, 25°C, n=3, ligand:IRBP binding stoichiometry; for kon: pH 7.4, read-out: ka, association rate constant; for koff: pH 7.4, read-out: kd, dissociation rate constant
Outline: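 IRBP purified by chromatography from dark-adapted bovine retinas and amine-coupled at 10 µg/mL in 10 mM sodium acetate pH 4.5 to 10–12 kRU, with an unmodified reference channel. Running buffer 10 mM PBS pH 7.4, 0.01% Tween-20, 3% DMSO; for fatty acids, HEPES pH 7.4, 0.01% Tween-20, 3% ethanol. Seven two-fold FastStep injections, typically 0.01–15 µM, in triplicate at 25°C. Data double-referenced and globally fitted.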

Sequence of interphotoreceptor retinoid-binding protein (IRBP) (P12661 23-1286): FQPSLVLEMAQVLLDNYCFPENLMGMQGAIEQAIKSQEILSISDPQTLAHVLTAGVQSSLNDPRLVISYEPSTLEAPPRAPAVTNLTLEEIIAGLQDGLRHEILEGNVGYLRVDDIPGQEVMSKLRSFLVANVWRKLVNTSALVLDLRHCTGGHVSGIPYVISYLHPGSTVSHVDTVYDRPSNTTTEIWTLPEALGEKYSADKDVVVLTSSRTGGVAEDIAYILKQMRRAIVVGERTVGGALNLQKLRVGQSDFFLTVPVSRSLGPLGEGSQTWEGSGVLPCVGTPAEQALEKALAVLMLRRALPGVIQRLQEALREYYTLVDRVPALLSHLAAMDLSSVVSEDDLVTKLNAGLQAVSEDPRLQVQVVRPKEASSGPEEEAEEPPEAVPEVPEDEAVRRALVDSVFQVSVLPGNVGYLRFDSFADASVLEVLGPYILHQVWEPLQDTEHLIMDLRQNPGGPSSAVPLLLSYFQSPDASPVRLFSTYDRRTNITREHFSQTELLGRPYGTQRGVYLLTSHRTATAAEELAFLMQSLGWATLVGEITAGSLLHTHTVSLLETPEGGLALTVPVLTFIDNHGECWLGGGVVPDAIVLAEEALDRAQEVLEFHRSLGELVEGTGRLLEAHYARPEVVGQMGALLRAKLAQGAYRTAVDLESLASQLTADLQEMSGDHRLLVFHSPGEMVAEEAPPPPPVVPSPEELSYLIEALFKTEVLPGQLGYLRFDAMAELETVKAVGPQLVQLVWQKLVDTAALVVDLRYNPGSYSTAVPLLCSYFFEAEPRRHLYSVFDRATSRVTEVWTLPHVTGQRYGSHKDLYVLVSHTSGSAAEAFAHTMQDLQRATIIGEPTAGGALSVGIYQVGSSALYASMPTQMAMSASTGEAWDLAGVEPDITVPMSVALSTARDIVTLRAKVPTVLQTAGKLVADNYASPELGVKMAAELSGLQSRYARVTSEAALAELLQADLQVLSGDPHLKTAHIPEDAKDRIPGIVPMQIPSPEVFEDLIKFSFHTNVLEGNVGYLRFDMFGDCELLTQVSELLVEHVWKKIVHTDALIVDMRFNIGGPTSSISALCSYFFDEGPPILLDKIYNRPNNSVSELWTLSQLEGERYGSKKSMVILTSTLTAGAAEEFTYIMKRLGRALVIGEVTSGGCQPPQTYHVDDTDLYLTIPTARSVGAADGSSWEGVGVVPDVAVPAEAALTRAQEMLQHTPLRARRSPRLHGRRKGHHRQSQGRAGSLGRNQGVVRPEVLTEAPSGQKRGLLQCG

Row | Stoichiometry (No. of sites) | Kd | kon | koff | Molecule
1 | 3.2 | – | – | – | meso-zeaxanthin
2 | 3.3 | 1.64 ± 0.5 µM | 33000 ± 1e+07 M⁻¹ s⁻¹ | 0.05 ± 0.5 s⁻¹ | CC1=C(/C=C/C(C)=C/C=C/C(C)=C/C=C/C=C(C)/C=C/C=C(C)/C=C/C2=C(C)C[C@@H](O)CC2(C)C)C(C)(C)C[C@H](O)C1 [Zeaxanthin]
3 | 3.1 | 0.92 ± 0.1 µM | 122000 ± 2e+09 M⁻¹ s⁻¹ | 0.11 ± 0.8 s⁻¹ | CC1=C(/C=C/C(C)=C/C=C/C(C)=C/C=C/C=C(C)/C=C/C=C(C)/C=C/C2=C(C)CCCC2(C)C)C(C)(C)CCC1 [β-carotene]
4 | 3.5 | – | – | – | CC1=C(/C=C/C(C)=C/C=C/C(C)=C/CO)C(C)(C)CCC1 [all-trans-retinol]
5 | 3.8 | 10 ± 0.1 µM | 24000 ± 3e+07 M⁻¹ s⁻¹ | 0.24 ± 0.3 s⁻¹ | CCCCC/C=C\C/C=C\C/C=C\C/C=C\CCCC(=O)O [Arachidonic acid]
6 | 3.4 | 9.4 ± 0.7 µM | 30000 ± 2e+07 M⁻¹ s⁻¹ | 0.28 ± 0.4 s⁻¹ | CC/C=C\C/C=C\C/C=C\C/C=C\C/C=C\CCCC(=O)O [Eicosapentaenoic acid (EPA), Eicosapentaenoic acid]
7 | 3.2 | – | – | – | CC1=C(/C=C/C(C)=C/C=C/C(C)=C/C=O)C(C)(C)CCC1 [all-trans-retinal]
8 | 3.4 | 10 ± 0.1 µM | 20000 ± 2e+07 M⁻¹ s⁻¹ | 0.2 ± 0.2 s⁻¹ | CC/C=C\C/C=C\C/C=C\C/C=C\C/C=C\C/C=C\CCC(=O)O [Docosahexaenoic acid (DHA), Docosahexaenoic acid]
9 | 3.7 | 11 ± 0.2 µM | 23000 ± 4e+07 M⁻¹ s⁻¹ | 0.26 ± 0.4 s⁻¹ | CCCCC/C=C\C/C=C\CCCCCCCC(=O)O [Linoleic acid]
10 | 3.4 | 1.64 ± 0.06 µM | 26800 ± 9e+07 M⁻¹ s⁻¹ | 0.04 ± 0.5 s⁻¹ | CC1=C(/C=C/C(C)=C/C=C/C(C)=C/C=C/C=C(C)/C=C/C=C(C)/C=C/C2=C(C)C(=O)[C@@H](O)CC2(C)C)C(C)(C)C[C@H](O)C1=O [Astaxanthin]
11 | 3.7 | 11.1 ± 0.7 µM | 360000 ± 2e+09 M⁻¹ s⁻¹ | 0.4 ± 0.1 s⁻¹ | CCCCCCCCCCCCCCCC(=O)O [Palmitic acid]
12 | 3.7 | 7.03 ± 0.1 µM | 32000 ± 4e+07 M⁻¹ s⁻¹ | 0.23 ± 0.6 s⁻¹ | CCCCCCCCCCCCCCCCCC(=O)O [Stearic acid]
13 | 3.4 | 3.5 ± 0.1 µM | 40000 ± 1e+07 M⁻¹ s⁻¹ | 0.14 ± 0.2 s⁻¹ | CC1=C(/C=C/C(C)=C/C=C/C(C)=C/C(=O)O)C(C)(C)CCC1 [all -trans -retinoic acid]
14 | 3.7 | 10.2 ± 0.7 µM | 280000 ± 1e+09 M⁻¹ s⁻¹ | 2.8 ± 0.1 s⁻¹ | CCCCCCCCCCCCCCCCCCCC(=O)O [Arachidic acid]
15 | 3.1 | – | – | – | CC1=C(/C=C/C(C)=C/C=C/C(C)=C/C=O)C(C)(C)CCC1 [11-cis-retinal]
16 | 3.4 | 1.06 ± 0.2 µM | 49000 ± 9e+07 M⁻¹ s⁻¹ | 0.05 ± 0.4 s⁻¹ | CC1=C[C@H](O)CC(C)(C)[C@H]1/C=C/C(C)=C/C=C/C(C)=C/C=C/C=C(C)/C=C/C=C(C)/C=C/C1=C(C)C[C@@H](O)CC1(C)C [Lutein]

Row | Molecule | Stoichiometry (No. of sites) | Kd | kon | koff
17 | CCCCCCCC/C=C\CCCCCCCC(=O)O [Oleic acid] | 3.6 | 7.3 ± 0.7 µM | 150000 ± 2e+09 M⁻¹ s⁻¹ | 1.1 ± 0.3 s⁻¹
